A selection: hits, their analogues and other compounds. The true share with any hit is near 2.9%.
SIRT5 block = SIRT5 desuccinylase inhibitors, primary screen, biochemical, fluorescence imaging, single point, set 5. AID 652115, 2013. Purified SirT5, succinyl-peptide AMC, trypsin-coupled fluorescence. inhibition, % at 15 µM. 1.1% of 330,000 active. NAD-dependent protein deacylase sirtuin-5, mitochondrial (Homo sapiens), Q9NXA8; in the data active = inhibition above about 15%; inconclusive = no clear call, values can overlap the other calls
Target sequence (Q9NXA8 whole entry, looked up): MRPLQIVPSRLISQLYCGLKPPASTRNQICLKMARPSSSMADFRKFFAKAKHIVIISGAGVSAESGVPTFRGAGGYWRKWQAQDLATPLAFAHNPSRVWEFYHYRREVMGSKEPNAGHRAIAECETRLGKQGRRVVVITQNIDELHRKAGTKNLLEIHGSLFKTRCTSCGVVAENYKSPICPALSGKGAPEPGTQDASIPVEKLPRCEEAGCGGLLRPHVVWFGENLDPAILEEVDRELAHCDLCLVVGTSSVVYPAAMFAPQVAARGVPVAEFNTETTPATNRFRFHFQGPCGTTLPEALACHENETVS
DENV2 CPE rescue = inhibitors of DENV2 cytopathic effect, primary screen, cell-based, plate reader, single concentration. CPE inhibition, % at 9.99 µM. DENV2-infected cells, cytopathic effect rescue. 1.7% of 350,000 active; in the data active = CPE inhibition above about 20%, passing the limit was not always enough; inconclusive = no clear call, values can overlap the other calls; tested in BHK-21 cells
E-sel inducer = E-selectin induction in HUVECs, primary screen, imaging, HUVEC, immunofluorescence imaging, single point; 0.37% of 260,000 active; activation, % at 7.58 µM; normalized: neutral wells 0, TNF-alpha wells 100;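 active = mean E-selectin-positive cell signal at least 10% of the positive control, reached in at least 60% of replicates, without over 20% cell loss; inconclusive = no rule given, readout overlaps actives, possibly toxicity-flagged; inactive = the rest, including those meeting only one limit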
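System: HUVEC, human umbilical vein endothelial cells; quantity: 3,000 cells/well; buffer or medium: EGM-2 medium, gelatin-coated wells; dosing: single-point compound dose; detection: immunofluorescence imaging; evaluation: % PE-positive cells; benchmarks: TNF-alpha, DMSO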
Of the large screens only hits and unclear results are named; the others gave an inactive call.

C[C@H](O)C#Cc1ccc([C@H]2[C@H]3CN(C(=O)c4ccc(F)cc4)CCCCN3[C@H]2CO)cc1	none
C[C@@H]1CN([C@@H](C)CO)C(=O)c2cc(NS(=O)(=O)c3ccc(F)cc3)ccc2O[C@@H](C)CCCCO[C@@H]1CN(C)S(=O)(=O)c1ccc(Cl)cc1	SIRT5 block 24.9 (no result: E-sel inducer)
O=C(C[C@@H]1C[C@H]2c3cc(NC(=O)C4CCC4)ccc3O[C@H]2[C@H](CO)O1)NCc1ccc(-c2ccccc2)cc1	SIRT5 block 25.0
CC1(C(=O)NS(=O)(=O)c2ccccc2Cl)CCN1C(=O)Cc1cccc2ccccc12 (centres undefined)	SIRT5 block 30.0
O=Cc1cn(CCC(=O)O)nc1-c1cccc2ccccc12	none (no result: E-sel inducer)
CN(C)S(=O)(=O)c1ccc(C(=O)OCC(=O)Nc2ccc3c(c2)OCO3)cc1	DENV2 CPE rescue inconclusive (no result: E-sel inducer)
CCOC(=O)CNC(=S)N(Cc1cccs1)C1CCCCC1	DENV2 CPE rescue 20.6 (no result: E-sel inducer)
CCc1cc(C(=O)NNC(=S)NC(C)c2ccccc2)cs1 (centres undefined)	none (no result: DENV2 CPE rescue, E-sel inducer)
COC(=O)[C@H](Cc1ccccc1)N1CC2=CCCC=C[C@H]2[C@@H]1[C@@H](O)Cc1ccccc1	none (no result: E-sel inducer)
CCOc1ccccc1NC(=O)CSc1nnc(CNC(=O)c2ccccc2F)o1	none
CCOc1ccc(N(CC(=O)NC2CCCCC2)C(=O)CNC(=O)c2cccs2)cc1	DENV2 CPE rescue 33.3 (no result: E-sel inducer)
COc1ccc(-c2cc(C(=O)NCC3CCCO3)c3cc(C(C)C)ccc3n2)cc1 (centres undefined)	none (no result: E-sel inducer)
Cc1nn(Cc2noc(C(=O)NCc3ccc(F)cc3)n2)c(C)c1Br	none
NNC(=S)Nc1cccc(-c2n[nH]c(=S)o2)c1	SIRT5 block 18
COc1ccc(S(=O)(=O)Nc2ccc3c(c2)C(=O)N([C@H](C)CO)C[C@@H](C)[C@@H](CN(C)Cc2ccc(Cl)c(Cl)c2)O3)cc1	SIRT5 block 19, E-sel inducer 29
NC(Cc1ccc(F)cc1)c1csc(NC(=O)NC(c2ccccc2)c2ccccc2)n1 (centres undefined)	none
Cc1cc(NC(=O)CSCC(=O)Nc2ccc(Cl)c(C(F)(F)F)c2)no1	none
Cc1ccc(C(=O)Nc2nnc(CC(=O)N/N=C/c3ccc(O)c(O)c3)s2)cc1	none
CN(C(=O)c1ccc(NC(=O)Cc2cccc(NC(=O)C3CCN(C(=O)C4CC4)CC3)c2)cc1)C1CC1	DENV2 CPE rescue 34.0
CC12CCC(=O)N1C(C(=O)NCc1ccccc1Cl)CS2 (centres undefined)	DENV2 CPE rescue inconclusive (no result: E-sel inducer)
COc1ccc(Cn2cc(CN3CCc4onc(-c5ccccc5OC)c4C3=O)nn2)cc1	none
C=CCSc1nnc(NC(=O)c2c(CC)noc2C)s1	none
Cc1c(C)c2c(OCC(=O)N3CCC[C@H]3C(=O)O)cc3c(c2oc1=O)CCC(C)(C)O3	none (no result: E-sel inducer)
COc1ccc(OCCN2CCN(S(=O)(=O)c3ccccc3C(F)(F)F)CC2)cc1	E-sel inducer 139.2
C[C@H](CO)N1C[C@H](C)[C@@H](CN(C)C(=O)Nc2ccc(C(F)(F)F)cc2)Oc2c(NC(=O)Nc3cccc4ccccc34)cccc2C1=O	none (no result: SIRT5 block, DENV2 CPE rescue)
Cc1ccc(-c2csc(NC(=O)c3ccc(S(=O)(=O)N4CCc5ccccc54)cc3)n2)cc1	DENV2 CPE rescue 25
Cc1ccc(N(CC(=O)NCc2ccco2)C(=O)CNS(=O)(=O)c2ccccc2)c(C)c1	none
CC(C)CN(C(=O)c1ccc(S(=O)(=O)N2CCCCC2)cc1)C1CCS(=O)(=O)C1 (centres undefined)	none (no result: E-sel inducer)
CN(C)/C=C/C(=O)c1ccc(Cl)c([N+](=O)[O-])c1	SIRT5 block 17
CS(=O)(=O)N1CCCCN2[C@H](CO)[C@H](c3ccc(C#Cc4ccccn4)cc3)[C@@H]2C1	DENV2 CPE rescue 33
CCn1c(O)c(C=NC2CCCC(C)C2C)sc1=S (centres undefined)	none (no result: E-sel inducer)
COc1cc(C(=O)NCCCc2nc3ccccc3n2Cc2cc(C)ccc2C)cc(OC)c1OC	SIRT5 block 19.4
CC(C(=O)N1CCN(Cc2ccccc2)CC1)n1ncn2cccc2c1=O (centres undefined)	none
O=c1c2ccccc2ncn1-c1cccc([N+](=O)[O-])c1	none (no result: E-sel inducer)
C[C@@H]1CN([C@@H](C)CO)S(=O)(=O)c2ccc(-c3cncnc3)cc2O[C@@H]1CN(C)Cc1cncnc1	none
Cc1cccc(S(=O)(=O)N2CC[C@@H]3[C@H](CO)N(C)c4ccc(Br)cc4[C@@H]32)c1	none
C[C@H](CO)N1C[C@H](C)[C@@H](CN(C)Cc2ccc3c(c2)OCO3)Oc2c(NS(=O)(=O)c3cn(C)cn3)cccc2C1=O	none

Bioassay records deposited in PubChem BioAssay by Broad Institute.
